Laboratory results taken from ChEMBL document CHEMBL3407395, “Synthesis, characterization, and optimization for in vivo delivery of a nonselective isopeptidase inhibitor as new antineoplastic agent” (J Med Chem, 2015).
Active and inactive are the calls of the source. No cut-off for these calls is given here.

Tests used:
[1] = Cytotoxicity against human U87MG cells after 48 hrs by resazurin assay; format: functional, cell-based, U-87MG ATCC; conditions: U-87 MG
How it was run: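 U87MG glioblastoma cells treated with compounds; viability read by resazurin 48 h after treatment. IC50 from triplicate experiments, reported as mean and s.d.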

[2] = test system: A549; assay: Induction of cell death in human A549 cells assessed as accumulation of poly-ubiquitinated proteins at 0.025 to 0.5 uM after 24 hrs by immunoblot assay; format: functional, cell-based
[3] = test system: A549; assay: Induction of cell death in human A549 cells assessed as stabilization of p53 at 0.025 to 0.5 uM after 24 hrs by immunoblot assay; format: functional, cell-based
[4] = test system: A549; assay: Induction of cell death in human A549 cells assessed as accumulation of Noxa at 0.025 to 0.1 uM after 24 hrs by immunoblot assay; format: functional, cell-based
[5] = target: T1, Ubl carboxyl-terminal hydrolase 18 (Homo sapiens) (UniProt Q9UMW8); assay: Inhibition of USP18 (unknown origin) expressed in human A549 cells coexpressing ISG15-GFP assessed as reduction in free GFP at 25 to 100 nM after 24 hrs by immunoblot assay
T1 sequence (whole entry): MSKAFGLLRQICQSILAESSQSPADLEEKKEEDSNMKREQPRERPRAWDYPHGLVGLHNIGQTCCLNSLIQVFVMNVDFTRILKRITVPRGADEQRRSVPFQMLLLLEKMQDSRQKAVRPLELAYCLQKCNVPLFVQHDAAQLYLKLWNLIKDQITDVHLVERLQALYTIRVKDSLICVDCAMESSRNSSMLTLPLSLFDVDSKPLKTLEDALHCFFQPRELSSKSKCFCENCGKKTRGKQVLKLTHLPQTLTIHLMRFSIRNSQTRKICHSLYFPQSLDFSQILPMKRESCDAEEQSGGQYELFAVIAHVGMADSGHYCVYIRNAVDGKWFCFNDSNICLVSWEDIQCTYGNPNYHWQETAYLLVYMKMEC

[6] = test system: T98G; assay: Induction of necrosis in human T98G cells at 0.6 to 10 uM after 24 hrs by trypan blue assay; format: functional, cell-based
How it was run: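 T98G cells exposed 24 h to the listed concentrations. Cell death was scored as percent of trypan blue-positive cells.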

[7] = test system: U-87 MG; assay: Induction of necrosis in human U87MG cells at 0.6 to 10 uM after 24 hrs by trypan blue assay; format: functional, cell-based; conditions: U-87MG ATCC
How it was run: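 U87MG cells treated 24 h at the indicated concentrations. Death scored as percent trypan blue-positive cells. Caspase activity measured in parallel with a rhodamine 110 bis-(N-Z-DEVD amide) fluorogenic substrate and read in relative fluorescence units.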

[8] = test system: T98G; assay: Induction of apoptosis in human T98G cells assessed as caspase activation at 0.6 to 10 uM after 24 hrs by rhodamine-based fluorescence assay; format: functional, cell-based
How it was run: (§1)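 U87MG or T98G cells exposed 24 h to the listed concentrations. Caspase activity was read as relative fluorescence units from the rhodamine 110 bis-(N-Z-L-aspartyl-L-glutamyl-L-valyl-aspartic acid amide) fluorogenic substrate.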

[9] = test system: U-87 MG; assay: Induction of apoptosis in human U87MG cells assessed as caspase activation at 0.6 to 10 uM after 24 hrs by rhodamine-based fluorescence assay; format: functional, cell-based; conditions: U-87MG ATCC; how it was run: as §1
[10] = test system: U-87MG ATCC; assay: Induction of cell death in human U87MG cells at 4.2 to 18.4 uM after 24 hrs by trypan blue assay in presence of zVAD-fmk; format: functional, cell-based
[11] = target: Ubiquitin carboxyl-terminal hydrolase isozyme L1 (Homo sapiens) (UniProt P09936); assay: Inhibition of GST-tagged recombinant full-length UCHL1 (unknown origin) expressed in bacteria using Ub-AMC as substrate preincubated for 30 mins before substrate addition measured after 60 mins by fluorescence assay
Chain of Ubiquitin carboxyl-terminal hydrolase isozyme L1 (Homo sapiens) (P09936 whole entry, looked up): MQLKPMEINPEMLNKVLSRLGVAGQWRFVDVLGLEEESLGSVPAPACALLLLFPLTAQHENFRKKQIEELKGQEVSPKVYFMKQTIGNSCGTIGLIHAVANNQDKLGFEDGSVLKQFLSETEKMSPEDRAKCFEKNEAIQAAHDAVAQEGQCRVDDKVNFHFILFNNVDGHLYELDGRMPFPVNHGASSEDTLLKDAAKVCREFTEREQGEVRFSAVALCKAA
How it was run: (§2)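 Purified isopeptidase activity was measured with ubiquitin-AMC as fluorogenic substrate; IC50 was derived from inhibition.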

[12] = target: T2, Ubiquitin carboxyl-terminal hydrolase isozyme L5 (Homo sapiens, UniProt Q9Y5K5); assay: Inhibition of GST-tagged UCHL5 (unknown origin) using Ub-AMC as substrate preincubated for 30 mins before substrate addition measured after 60 mins by fluorescence assay; how it was run: as §2
T2 sequence (Q9Y5K5 whole entry): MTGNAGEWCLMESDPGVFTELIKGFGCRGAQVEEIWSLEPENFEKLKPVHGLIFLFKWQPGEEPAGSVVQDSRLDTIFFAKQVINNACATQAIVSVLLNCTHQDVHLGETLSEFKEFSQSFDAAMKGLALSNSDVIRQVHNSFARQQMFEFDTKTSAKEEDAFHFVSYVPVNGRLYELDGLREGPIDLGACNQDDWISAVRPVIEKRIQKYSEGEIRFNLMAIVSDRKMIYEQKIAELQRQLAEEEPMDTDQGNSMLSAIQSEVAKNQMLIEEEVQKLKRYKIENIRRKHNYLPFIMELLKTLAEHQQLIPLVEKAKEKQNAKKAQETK

[13] = target: T3, Ubiquitin carboxyl-terminal hydrolase 2 (Homo sapiens, UniProt O75604); assay: Inhibition of USP2 catalytic domain (unknown origin) expressed in bacteria using Ub-AMC as substrate preincubated for 30 mins before substrate addition measured after 60 mins by fluorescence assay; how it was run: as §2
T3 sequence (O75604 whole entry): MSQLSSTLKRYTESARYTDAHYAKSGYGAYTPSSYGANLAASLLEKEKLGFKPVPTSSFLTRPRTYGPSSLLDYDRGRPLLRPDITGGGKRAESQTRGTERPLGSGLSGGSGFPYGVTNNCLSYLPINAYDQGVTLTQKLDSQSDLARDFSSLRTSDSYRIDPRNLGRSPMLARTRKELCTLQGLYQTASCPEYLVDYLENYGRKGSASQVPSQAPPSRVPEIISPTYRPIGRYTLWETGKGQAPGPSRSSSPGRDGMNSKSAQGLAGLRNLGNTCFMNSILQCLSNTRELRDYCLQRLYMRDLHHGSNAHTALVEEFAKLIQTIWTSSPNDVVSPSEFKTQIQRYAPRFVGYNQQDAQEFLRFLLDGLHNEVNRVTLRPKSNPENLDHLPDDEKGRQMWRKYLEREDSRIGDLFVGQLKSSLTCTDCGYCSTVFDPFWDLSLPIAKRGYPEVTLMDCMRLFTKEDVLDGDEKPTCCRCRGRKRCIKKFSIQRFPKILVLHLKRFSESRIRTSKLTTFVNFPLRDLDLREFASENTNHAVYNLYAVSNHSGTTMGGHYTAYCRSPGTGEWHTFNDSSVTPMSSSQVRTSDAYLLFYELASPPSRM

[14] = target: T4, Ubl carboxyl-terminal hydrolase 18 (Homo sapiens, UniProt Q9UMW8); assay: Inhibition of recombinant human USP18 (16 to 372 aa) expressed in Sf9 cells using ISG15-AMC as substrate preincubated for 30 mins before substrate addition measured after 60 mins by fluorescence assay
T4 sequence (Q9UMW8 whole entry): T1 sequence (whole entry)

[15] = target: T1, Ubl carboxyl-terminal hydrolase 18 (Homo sapiens); assay: Inhibition of USP18 (unknown origin) expressed in human A549 cells coexpressing ISG15-GFP assessed as reduction in free GFP at 1 to 5 uM after 24 hrs by immunoblot assay; format: cell-based
[16] = test system: A549; assay: Induction of cell death in human A549 cells assessed as accumulation of poly-ubiquitinated proteins at 1 to 5 uM after 24 hrs by immunoblot assay; format: functional, cell-based
[17] = test system: A549; assay: Induction of cell death in human A549 cells assessed as stabilization of p53 at 1 to 5 uM after 24 hrs by immunoblot assay; format: functional, cell-based

Row | SMILES | IC50 [1] | further results
1 | O=C1/C(=C/c2ccc(Oc3ccccc3)cc2)CS(=O)(=O)C/C1=C\c1ccc(Oc2ccccc2)cc1 | 2.94 µM | 
2 | O=C1/C(=C/c2ccc([N+](=O)[O-])cc2)CC2(C/C1=C\c1ccc([N+](=O)[O-])cc1)OCCO2 | 15.3 µM | 
3 | O=C1/C(=C/c2ccc([N+](=O)[O-])cc2)CCC/C1=C\c1ccc([N+](=O)[O-])cc1 | 27.5 µM | 
4 | O=C1/C(=C/c2ccc([N+](=O)[O-])cc2)CSC/C1=C\c1ccc([N+](=O)[O-])cc1 | 11.6 µM | 
5 | COc1ccc(/C=C2\CS(=O)(=O)C/C(=C\c3ccc(OC)c([N+](=O)[O-])c3)C2=O)cc1[N+](=O)[O-] | 1.14 µM | 
6 | CC(C)C[C@H](NC(=O)[C@H](Cc1ccccc1)NC(=O)c1cnccn1)B(O)O |  | Activity [2]: Active; Activity [3]: Active; Activity [4]: Active; inhibition [5]: inactive
7 | Cc1ccc(/C=C2\CS(=O)(=O)C/C(=C\c3ccc(C)cc3)C2=O)cc1 | 4.74 µM | Activity [6]: Active; Activity [7]: Active; Activity [8]: Active; Activity [9]: Active; Activity [10]: Active
8 | CCOC(=O)C1C/C(=C\c2ccc([N+](=O)[O-])cc2)C(=O)/C(=C/c2ccc([N+](=O)[O-])cc2)C1 (stereo not drawn) | 2.47 µM | 
9 | N#Cc1ccc(/C=C2\CS(=O)(=O)C/C(=C\c3ccc(C#N)cc3)C2=O)cc1 | 1.35 µM | 
10 | O=C1/C(=C/c2ccc([N+](=O)[O-])cc2)CS(=O)(=O)C/C1=C\c1ccc([N+](=O)[O-])cc1 | 0.77 µM | Activity [7]: Active; inhibition [11]: inactive; IC50 [12]: 13.6 µM; IC50 [13]: 32.6 µM; IC50 [14]: 33.2 µM; inhibition [15]: Active; Activity [16]: Active; Activity [17]: Active
11 | O=C1/C(=C/c2ccc(F)cc2)CS(=O)(=O)C/C1=C\c1ccc(F)cc1 | 2.21 µM | 
12 | O=C1/C(=C/c2ccc(O)cc2)CS(=O)(=O)C/C1=C\c1ccc(O)cc1 | 6.73 µM | 
13 | COc1ccc(/C=C2\CS(=O)(=O)C/C(=C\c3ccc(OC)cc3)C2=O)cc1 | 3.57 µM | 
14 | O=C1/C(=C/c2ccccc2)CS(=O)(=O)C/C1=C\c1ccccc1 | 5.11 µM | 
15 | O=C1/C(=C/c2ccc(O)cc2)CS(=O)(=O)C/C1=C\c1ccc([N+](=O)[O-])cc1 | 2.17 µM | 
16 | Cc1ccc(/C=C2\CS(=O)(=O)C/C(=C\c3ccc([N+](=O)[O-])cc3)C2=O)cc1 | 1.39 µM | 
17 | O=C1/C(=C/c2cccc([N+](=O)[O-])c2)CS(=O)(=O)C/C1=C\c1cccc([N+](=O)[O-])c1 | 0.76 µM | 
18 | O=C1/C(=C/c2ccc([N+](=O)[O-])cc2)COC/C1=C\c1ccc([N+](=O)[O-])cc1 | 50.1 µM | 
19 | O=C1/C(=C/c2ccc([N+](=O)[O-])cc2)C[S+]([O-])C/C1=C\c1ccc([N+](=O)[O-])cc1 (stereo not drawn) | 1.79 µM | Activity [7]: Active
20 | COc1ccc(/C=C2\CS(=O)(=O)C/C(=C\c3ccc([N+](=O)[O-])cc3)C2=O)cc1 | 2.09 µM | 
21 | O=C1/C(=C/c2ccc([N+](=O)[O-])cc2)CNC/C1=C\c1ccc([N+](=O)[O-])cc1 | 7.15 µM | 
